Results collected from several papers.
Target: Non-receptor tyrosine-protein kinase TNK1 (TNK1, Homo sapiens, UniProt Q13470)
Residues used in one study (Q13470 1-666): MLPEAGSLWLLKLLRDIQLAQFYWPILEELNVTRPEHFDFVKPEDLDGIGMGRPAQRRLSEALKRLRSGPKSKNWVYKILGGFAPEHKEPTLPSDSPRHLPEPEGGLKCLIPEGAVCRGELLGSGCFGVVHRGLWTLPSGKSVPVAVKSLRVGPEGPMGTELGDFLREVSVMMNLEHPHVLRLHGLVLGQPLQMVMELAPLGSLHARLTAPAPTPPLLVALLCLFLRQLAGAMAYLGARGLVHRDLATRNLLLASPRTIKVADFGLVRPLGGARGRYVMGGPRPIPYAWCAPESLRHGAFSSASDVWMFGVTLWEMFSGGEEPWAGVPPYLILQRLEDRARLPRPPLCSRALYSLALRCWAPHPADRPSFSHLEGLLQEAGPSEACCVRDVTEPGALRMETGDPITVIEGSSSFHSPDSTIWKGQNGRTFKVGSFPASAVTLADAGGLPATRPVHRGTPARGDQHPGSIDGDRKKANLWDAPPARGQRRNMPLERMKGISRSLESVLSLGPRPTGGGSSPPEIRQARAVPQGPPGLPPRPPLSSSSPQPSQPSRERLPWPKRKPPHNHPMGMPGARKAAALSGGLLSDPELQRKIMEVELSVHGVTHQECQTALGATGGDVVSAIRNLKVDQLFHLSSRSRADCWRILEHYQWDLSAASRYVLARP

Compound | observed | technique | tested at | remaining binding
FC(F)(F)Oc1cccc(-c2cnc3ccc(-c4ccncc4)nn23)c1 | binding | competition with immobilised ligand | 5 µM | 88%
O=C(c1ccc(Nc2ncc(Cl)c(-c3cc4ccccc4s3)n2)cc1)N1CCC(N2CCCC2)CC1 | binding | competition with immobilised ligand | 1 µM | 15%
CC1=C(C#N)C(c2ccc3c(c2)c(NC(=O)c2ccccc2C)nn3C)C(C#N)=C(C)N1 | cell-free assay | competition with immobilised ligand | 1 µM | 76%
C[C@@H]1CCN(c2nccc(-c3cnn4ncccc34)n2)C1 | binding |  | 1 µM | 100%
O=C(NCC1CCOCC1)c1n[nH]cc1NC(=O)c1c(F)cccc1F | binding | competition with immobilised ligand | 1 µM | 98%
CC(C)CC(=O)N1CCc2nc(-c3ccc(Br)cc3)nc(N(C)Cc3ccccc3)c2C1 | cell-free assay | competition with immobilised ligand | 0.1 µM | 100%
C=CC(=O)N1CCC(C(=O)NCC(=O)N2CCN(c3nc(-c4cnc(N)nc4C(F)F)nc(N4CCOCC4)n3)CC2)CC1 | binding | competition with immobilised ligand | 1 µM | 83%
CN(C)c1nccc(-c2cnn3ncccc23)n1 | binding |  | 1 µM | 67%
CNC(=O)c1ccc(Nc2ncc(C(F)(F)F)c(NCc3nccnc3N(C)S(C)(=O)=O)n2)cc1 | cell-free assay | competition with immobilised ligand | 0.1 µM | 100%
CN(CCCC(F)(F)F)c1nccc(-c2cnn3ncccc23)n1 | binding |  | 1 µM | 83%
Cc1c(C(=O)O)cc(-c2ccc(C3CCNCC3)cc2)c2ccc(-c3ccc(C(F)(F)F)cc3)cc12 | binding | competition with immobilised ligand | 1 µM | 100%
CN(c1nccc(-c2cnn3ncccc23)n1)C1CC1 | binding |  | 1 µM | 84%
COc1cc(-c2cn(C3CCc4c(F)cccc4N(CC(F)(F)F)C3=O)nn2)ccc1-n1cnc(C)c1 (stereo not shown) | cell-free assay | competition with immobilised ligand | 1 µM | 100%
N[C@@H]1CCN(c2nccc(-c3cnn4ncccc34)n2)C1 | binding |  | 1 µM | 100%
O=C(NCCCN1CCOCC1)c1ccc(Nc2ncc(Cl)c(-c3ccc(Cl)s3)n2)cc1 | binding | competition with immobilised ligand | 1 µM | 36%
C[C@@H](c1ccc(-n2cnc3c(N)ncnc32)cc1)N1CCc2nn(C)c(Cc3ccccc3)c2C1=O | binding | competition with immobilised ligand | 0.1 µM | 47%
O=C(Nc1ccc(Oc2ccc(F)cc2)cc1)N1CCc2ncccc2[C@H]1c1ccc(F)cc1 | cell-free assay | competition with immobilised ligand | 1 µM | 96%
c1cnn2ncc(-c3ccnc(N4CCC45COC5)n3)c2c1 | binding |  | 1 µM | 100%
COc1cc(C(=O)N2CCC(N3CCN(C)CC3)CC2)ccc1Nc1ncc2c(n1)N(C)c1ccccc1C(=O)N2C | binding | competition with immobilised ligand | 10 µM | 2.8%
O=C(NCCCN1CCOCC1)c1ccc(Nc2nccc(-c3cc4ccccc4s3)n2)cc1 | binding | competition with immobilised ligand | 1 µM | 41%
Cn1cc(Cl)c2c(Oc3c(F)cc(Nc4cc(Cl)nc(N)n4)cc3F)ccnc21 | cell-free assay | competition with immobilised ligand | 0.1 µM | 100%
COc1cnc(Nc2cccc(S(N)(=O)=O)c2)nc1N1CCN(c2ccccc2)CC1 | binding | competition with immobilised ligand | 1 µM | 98%
